Consider 7 molecules from ChEMBL document CHEMBL4118027, “Preussilides A-F, Bicyclic Polyketides from the Endophytic Fungus Preussia similis with Antiproliferative Activity” (J Nat Prod, 2017).

pIC50: −log10 of the molar value. ≈ marks a conversion by molar mass, not a printed value. Calls of active or inactive are those of the source.

The subject of one experiment is A549. The experiment can be described thus: Cytotoxicity against human A549 cells assessed as reduction in cell viability after 5 days by MTT assay. The class given is functional, cell-based. To be noted: A549, 120 h. In outline:
(§1)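 MTT viability assay run over 5 days on a panel of eight lines (L929, KB3.1, A431, A549, SKOV-3, PC-3, MCF-7, U2OS). IC50 values were derived.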

For a further experiment, the system named is KB 3-1. As to the kind of experiment: Cytotoxicity against human KB3-1 cells assessed as reduction in cell viability after 5 days by MTT assay. The class given is functional, cell-based. To be noted: KB 3-1, 120 h. In outline:
as §1
Background: Tetrazolium assays rely on reduction of a dye to a coloured formazan, in cell work by metabolically active cells.

The next experiment deals with Caenorhabditis elegans. As to the kind of experiment: Nematicidal activity against Caenorhabditis elegans up to 100 ug/ml. It counts as functional, organism-based.
Experiment [1] concerns L929. As to the kind of experiment: Cytotoxicity against mouse L929 cells assessed as reduction in cell viability after 5 days by MTT assay. The class given is functional, cell-based. The conditions noted are these: L929, 120 h. Put shortly: as §1
The test system of the next experiment is Candida albicans. The experiment can be described thus: Antifungal activity against Candida albicans DSM 1665 by serial dilution method. The class given is functional, organism-based.
Experiment [2] relates to Chromobacterium violaceum. As to the kind of experiment: Antibacterial activity against Chromobacterium violaceum DSM 30191 by serial dilution method. The class given is functional, organism-based.
For another experiment, the system named is Rhodotorula glutinis. As to the kind of experiment: Antifungal activity against Rhodotorula glutinis DSM 10134 by serial dilution method. The class given is functional, organism-based.
The test system of another experiment is Mucor hiemalis. The experiment can be described thus: Antifungal activity against Mucor hiemalis DSM 2656 by serial dilution method. It counts as functional, organism-based.
The test system of another experiment is SK-OV-3. As to the kind of experiment: Cytotoxicity against human SKOV3 cells assessed as reduction in cell viability after 5 days by MTT assay. It counts as functional, cell-based. To be noted: SK-OV-3, 120 h. In outline: as §1
A further experiment deals with Setaria italica. The experiment can be described thus: Phytotoxicity against Setaria italica assessed as inhibition of seedling germination at 100 ug/disk. The class given is functional, organism-based.
A further experiment relates to Micrococcus luteus. As to the kind of experiment: Antibacterial activity against Micrococcus luteus DSM 1790 by serial dilution method. The class given is functional, organism-based.
The subject of a further experiment is Yamadazyma tenuis. As to the kind of experiment: Antifungal activity against Candida tenuis MUCL 29892 by serial dilution method. It counts as functional, organism-based.
The next experiment relates to U2OS. The experiment can be described thus: Cytotoxicity against human U2OS cells assessed as reduction in cell viability after 5 days by MTT assay. It counts as functional, cell-based. The conditions noted are these: 120 h. In outline: as §1
The test system of a further experiment is MCF7. As to the kind of experiment: Cytotoxicity against human MCF7 cells assessed as reduction in cell viability after 5 days by MTT assay. It counts as functional, cell-based. The conditions noted are these: MCF7, 120 h. Put shortly: as §1
A further experiment has as its system Bacillus subtilis. As to the kind of experiment: Antibacterial activity against Bacillus subtilis DSM 10 by serial dilution method. The class given is functional, organism-based.
Experiment [3] relates to Schizosaccharomyces pombe. As to the kind of experiment: Antifungal activity against Schizosaccharomyces pombe DSM 70572 by serial dilution method. It counts as functional, organism-based.
The test system of another experiment is Pseudomonas aeruginosa. As to the kind of experiment: Antibacterial activity against Pseudomonas aeruginosa PA14 by serial dilution method. It counts as functional, organism-based.
Another experiment has as its system Escherichia coli. The experiment can be described thus: Antibacterial activity against Escherichia coli DSM 498 by serial dilution method. It counts as functional, organism-based.
Another experiment concerns PC-3. As to the kind of experiment: Cytotoxicity against human PC3 cells assessed as reduction in cell viability after 5 days by MTT assay. It counts as functional, cell-based. The conditions noted are these: PC-3, 120 h. In outline: as §1
In another experiment the test system is Staphylococcus aureus. As to the kind of experiment: Antibacterial activity against Staphylococcus aureus DSM 346 by serial dilution method. It counts as functional, organism-based.
The test system of another experiment is Wickerhamomyces anomalus. The experiment can be described thus: Antifungal activity against Pichia anomala DSM 6766 by serial dilution method. It counts as functional, organism-based.
In the next experiment the test system is A-431. As to the kind of experiment: Cytotoxicity against human A431 cells assessed as reduction in cell viability after 5 days by MTT assay. It counts as functional, cell-based. The conditions noted are these: A-431, 120 h. In outline: as §1
Another experiment deals with Lepidium sativum. As to the kind of experiment: Phytotoxicity against Lepidium sativum assessed as inhibition of seedling germination at 100 ug/disk. The class given is functional, organism-based.
Experiment [4] concerns Mycolicibacterium smegmatis. As to the kind of experiment: Antibacterial activity against Mycobacterium smegmatis ATCC 700084 by serial dilution method. The class given is functional, organism-based.
Experiment [5] deals with L929. The experiment can be described thus: Induction of nuclear fragmentation in mouse L929 cells at cytotoxic IC50 by DAPI staining based microscopic method. The class given is functional, cell-based.
In a further experiment the test system is Aspergillus fumigatus. As to the kind of experiment: Antifungal activity against Aspergillus fumigatus DSM 819 by serial dilution method. The class given is functional.
The test system of the next experiment is Sclerotinia sclerotiorum. As to the kind of experiment: Antifungal activity against Sclerotinia sclerotiorum DSM 1946 at 20 ug/disk after 5 days by disk diffusion assay. The class given is functional, organism-based. In outline:
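Disk diffusion on YMG medium seeded with a mycelial suspension of the non-sporulating fungus; paper disks loaded with test material; inhibition zone diameter in mm read after 5 days.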
For orientation: Agar diffusion results depend on both activity and mobility in agar.

Broadly, the pIC50 is −log10 of the IC50, conventionally taken in molar units. For the molecule `CC(=O)CC1=C(C)C=C2C[C@@H](C)[C@@H](O)[C@@H](C)[C@@H]2[C@H]1/C=C(C)/C=C(C)/C=C/C(=O)O`, the pIC50 was 4.15 in the experiment on A549; 4.95 in the experiment on KB 3-1; 4.76 with L929 [1]; 4.49 with SK-OV-3; less than 2.60 with U2OS; 4.66 in the experiment on MCF7. Further, the values for the pIC50 in the experiment on PC-3 and in the experiment on A-431 were 4.22 and 4.45, respectively. The outcome (in the experiment on Caenorhabditis elegans; in the experiment on Candida albicans; in [2]; in the experiment on Rhodotorula glutinis; in the experiment with Mucor hiemalis; in the experiment on Setaria italica) was inactive. Further, the result (with Micrococcus luteus; in the experiment with Yamadazyma tenuis; in the experiment with Bacillus subtilis; in [3]; in the experiment on Pseudomonas aeruginosa; in the experiment with Escherichia coli) was inactive. Moreover, the outcome (in the experiment on Staphylococcus aureus; with Wickerhamomyces anomalus; with Lepidium sativum; in [4]) was inactive. In addition, in the experiment with L929 [5], the outcome was Active.

Consider `COC(=O)/C=C/C(C)=C/C(C)=C/[C@H]1C(C[C@H](C)O)=C(C)C=C2C[C@@H](C)C(=O)[C@@H](C)[C@@H]21`, for which the pIC50 was 4.39 with A549; 4.64 with KB 3-1; 4.10 in the experiment with L929 [1]; 4.54 in the experiment with SK-OV-3; less than 2.62 in the experiment with U2OS; 4.25 in the experiment with MCF7. The pIC50 in the experiment on PC-3 was 4.39; in the experiment on A-431, 4.25. The result (in the experiment with Caenorhabditis elegans; in the experiment with Candida albicans; in experiment [2]; in the experiment with Rhodotorula glutinis; with Mucor hiemalis; in the experiment on Setaria italica) was inactive. Also, the result (in the experiment with Micrococcus luteus; with Yamadazyma tenuis; with Bacillus subtilis; in experiment [3]; with Pseudomonas aeruginosa; with Escherichia coli) was inactive. Further, the outcome (with Staphylococcus aureus; in the experiment with Wickerhamomyces anomalus; in the experiment with Lepidium sativum; in experiment [4]) was inactive. Moreover, in the experiment with L929 [5], the outcome was Active.

Take `CC(=O)CC1=C(C)C=C2C[C@@H](C)C(=O)[C@@H](C)[C@@H]2[C@H]1/C=C(C)/C=C(C)\C=C\C(=O)O`: the pIC50 was 4.32 in the experiment on A549; 4.76 with KB 3-1; 4.61 in the experiment with L929 [1]; 4.69 with SK-OV-3; less than 2.60 in the experiment with U2OS; 4.81 in the experiment on MCF7. Also, the pIC50 with PC-3 was 4.34; in the experiment with A-431, 4.75. In addition, the outcome (in the experiment with Caenorhabditis elegans; in the experiment with Candida albicans; in [2]; in the experiment with Rhodotorula glutinis; in the experiment on Mucor hiemalis; in the experiment with Setaria italica) was inactive. In addition, the outcome (with Micrococcus luteus; in the experiment on Yamadazyma tenuis; in the experiment with Bacillus subtilis; in [3]; in the experiment on Pseudomonas aeruginosa; with Escherichia coli) was inactive. Further, the result (in the experiment on Staphylococcus aureus; with Wickerhamomyces anomalus; with Lepidium sativum; in experiment [4]) was inactive. Moreover, in the experiment on L929 [5], the outcome was Active.

Broadly, the MIC is the smallest concentration in the dilution series that meets the test's criterion for growth inhibition. Higher therefore signals weaker potency. With `C[C@@H]1C[C@@H]([C@H](O)CC2CC(=O)NC(=O)C2)C(=O)[C@@H](C)C1` [CYCLOHEXIMIDE], inhibition of growth against Aspergillus fumigatus (MIC) required 33.3 µg/mL (≈ 118 µM).

Take NYSTATIN: the inhibition zone (IZ) in the experiment on Sclerotinia sclerotiorum is 32 mm.

With `COC(=O)/C=C/C(C)=C/C(C)=C/[C@H]1C(CC(C)=O)=C(C)C=C2C[C@@H](C)C(=O)[C@@H](C)[C@@H]21`, the pIC50 was less than 2.61 in the experiment on A549; 4.29 with KB 3-1; 4.27 with L929 [1]; less than 2.61 with SK-OV-3; 4.65 in the experiment with U2OS; less than 2.61 in the experiment with MCF7. The pIC50 with PC-3 and in the experiment on A-431 was less than 2.61 each time. The outcome (in the experiment with Caenorhabditis elegans; with Candida albicans; in experiment [2]; in the experiment with Rhodotorula glutinis; with Mucor hiemalis; in the experiment with Setaria italica) was inactive. For the same molecule, the result (with Micrococcus luteus; in the experiment on Yamadazyma tenuis; in the experiment with Bacillus subtilis; in [3]; in the experiment with Pseudomonas aeruginosa; in the experiment with Escherichia coli) was inactive. For the same molecule, the result (in the experiment on Staphylococcus aureus; in the experiment on Wickerhamomyces anomalus; with Lepidium sativum; in experiment [4]) was inactive. Besides, the outcome with L929 [5] was Active.

As to `C/C(=C\c1csc(C)n1)[C@@H]1C[C@@H]2O[C@]2(C)CCC[C@H](C)[C@H](O)[C@@H](C)C(=O)C(C)(C)[C@@H](O)CC(=O)O1` [PATUPILONE], the pIC50 with A549 is 9.82; in the experiment with KB 3-1, 10.21; with L929 [1], 8.77; with SK-OV-3, 10.63; in the experiment on U2OS it was 9.98; with MCF7, 9.82. Also, the pIC50 was 9.60 in the experiment on PC-3 and 10.14 with A-431.
